Laboratory results reported in ChEMBL document CHEMBL1157557, “Synthesis and evaluation of 1,4-diphenylbutadiene derivatives as inhibitors of plasminogen activator inhibitor-1 (PAI-1) production” (Bioorg Med Chem, 2010).

Assays:
Bos taurus [1] = organism: Bos taurus; assay: Inhibition of LPS-induced plasminogen activator inhibitor-1 production in BCAEC assessed as relative inhibitory potency in BCAEC at 1 uM after 24 hrs by ELISA relative to T-686; format: functional
Summary of the method: (§1)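 Bovine endothelial cells (BCaEs, passages 8–9) grown to confluence in E'MEM with 10% FCS, then serum-starved 24 h. Compound added (10 µM […]; 1 µM LPS-induced, 2 µM TGF-β-induced) with or without LPS 1 µg/ml or TGF-β 0.3 ng/ml. After 24 h, conditioned medium cleared by centrifugation (3000 rpm, 10 min, 4 °C) and PAI-1 antigen measured by specific ELISA; activity expressed relative to T-686 reference.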

Bos taurus [2] = organism: Bos taurus; assay: Inhibition of TGF-beta-induced plasminogen activator inhibitor-1 production in BCAEC assessed as relative inhibitory potency in BCAEC at 2 uM after 24 hrs by ELISA relative to T-686; format: functional; summary of the method: as §1
[3] = Oral bioavailability in dog; format: ADME, organism-based, Canis lupus familiaris; conditions: in vivo
[4] = Photostability assessed as compound remaining by HPLC analysis; format: physicochemical
Summary of the method: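 Stock (100 µg/ml in acetonitrile) 0.1 ml mixed with 0.9 ml 0.1 N HCl; kept at room temperature 24 h under room light or foil-protected. Read-out as % compound remaining.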

Rattus norvegicus [5] = organism: Rattus norvegicus; assay: Genotoxicity in rat assessed as chromosomal aberration; format: toxicity, organism-based; conditions: in vivo
Bos taurus [6] = organism: Bos taurus; assay: Inhibition of LPS-induced plasminogen activator inhibitor-1 production assessed as relative inhibitory potency in BCAEC at 10 uM after 24 hrs by ELISA relative to T-686; format: functional; summary of the method: as §1
[7] = Metabolic stability in dog blood assessed as compound remaining after 1 hr by HPLC analysis; format: ADME, tissue-based, Canis lupus familiaris; conditions: read-out: Stability
Summary of the method: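 Stock (100 µg/ml in acetonitrile) diluted tenfold with saline; 0.3 ml added to 3 ml heparinized dog blood prewarmed to 37 °C and incubated at 37 °C. After 1 h plasma separated with diethyl ether by centrifugation and parent level determined by HPLC; reported as % remaining.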

[8] = Aqueous solubility in water; format: physicochemical
Rattus norvegicus [9] = assay: Toxicity in rat assessed as decrease in locomotor activity at 300 mg/kg, po; conditions: in vivo
Rattus norvegicus [10] = assay: Antithrombotic activity in rat arterio-venous shunt model of thrombosis assessed as inhibition of thrombus formation at 10 mg/kg, po QD for 8 consecutive days measured after 2 hrs of last dose; format: functional
Summary of the method: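 Rats given test article orally 10 mg/kg once daily for 8 days, controls vehicle. Under Nembutal (50 mg/kg ip), a saline-filled polyethylene tube holding silk thread was placed from the right carotid artery to the left jugular vein. Two hours after the last dose the clamp was released, blood perfused 30 min, and wet weight of thread-bound thrombus taken.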

Rattus norvegicus [11] = assay: Antithrombotic activity in po dosed rat venous thrombosis model assessed as decrease in thrombus weight administered QD for 8 consecutive days measured after 2 hrs of last dose; format: functional
Summary of the method: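 Rats were dosed orally once daily for 8 days at 0.3, 1 and 3 mg/kg, with vehicle controls. They were anaesthetised with Nembutal 50 mg/kg ip, and all vena cava branches between the left renal vein and the bifurcation were ligated. 2 h after the last dose, 0.1 ml of 1:10 diluted rabbit brain thromboplastin was injected into the penile dorsal vein. Thrombus dry weight was measured.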

Rattus norvegicus [12] = assay: Toxicity in po dosed rat assessed as increase in bleeding time administered QD for 8 consecutive days measured after 2 hrs of last dose by tail incision bleeding time test; format: organism-based; conditions: in vivo
Summary of the method: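 Rats were dosed orally once daily for 8 days at 10, 30 and 100 mg/kg, with vehicle controls. Under Nembutal anaesthesia (50 mg/kg ip), 2 h after the last dose, a 2 mm deep incision was made 3.5 cm from the tail tip. Blood was blotted onto filter paper every 30 s, and bleeding time was taken as the time until no blood appeared.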

[13] = Therapeutic index, ratio of ED100 for increase in bleeding time in po dosed rat to ED50 for decrease in thrombus weight in po dosed rat venous thrombosis model; format: organism-based; conditions: in vivo, read-out: TI
Summary of the method: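 ED100 for prolonged bleeding time (tail incision, oral, daily for 8 days) was divided by ED50 for thrombus weight reduction in the venous thrombosis model (oral, daily for 8 days; ligated vena cava, thromboplastin injected 2 h after the last dose, thrombus dry weight).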

[14] = Inhibition of LPS-induced plasminogen activator inhibitor-1 production in BCAEC after 24 hrs by ELISA; format: functional, Bos taurus
Summary of the method: (§2)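 BCaEs (passages 8–9) confluent in E'MEM/10% FCS, serum-starved 24 h, then exposed to compound with LPS (1 µg/ml) or TGF-β (0.3 ng/ml) for 24 h. Medium centrifuged at 3000 rpm, 10 min, 4 °C, and PAI-1 antigen quantified by specific ELISA.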

[15] = Inhibition of TGF-beta-induced plasminogen activator inhibitor-1 production in BCAEC after 24 hrs by ELISA; format: functional, Bos taurus; summary of the method: as §2

COC(=O)C(=C(/C)c1cc(OC)cc(OC)c1)/C(=C\c1ccccc1)C(=O)NCc1ccncc1.Cl
Activity (Bos taurus [1]): 2.1 | Activity (Bos taurus [2]): 1.9 | bioavailability [3]: 28% | Stability [4]: 96% | Activity (Rattus norvegicus [5]): Toxic

COC(=O)C(=C/c1cc(OC)c(OC)c(OC)c1)/C(=C\c1ccccc1)C(N)=O
Activity (Bos taurus [6]): 0.9

COC(=O)C(=C(/C)c1cc(OC)cc(OC)c1)/C(=C\c1ccccc1)C(=O)NN1CC[N+](C)([O-])CC1
Activity (Bos taurus [1]): 0.2

COC(=O)C(=C(/C)c1cc(OC)cc(OC)c1)/C(=C\c1ccncc1)C(N)=O.Cl
Activity (Bos taurus [1]): 1.5 | Activity (Bos taurus [2]): 1.1 | bioavailability [3]: 78% | Stability [4]: 97% | Activity (Rattus norvegicus [5]): Toxic

COC(=O)C(=C(/C)c1cc(OC)cc(OC)c1)/C(=C\c1ccccc1)C(=O)O
Activity (Bos taurus [1]): 0.4 | Activity (Bos taurus [2]): 0.3

COc1cc(OC)cc(/C(C)=C2\C(=O)N(Cc3ccncc3)C(=O)\C2=C\c2ccccc2)c1.Cl
Activity (Bos taurus [1]): 1.8 | Activity (Bos taurus [2]): 1.4 | remaining at 1 h [7]: 60% | solubility [8]: 111 µg/mL | bioavailability [3]: 18% | Stability [4]: 38% | Activity (Rattus norvegicus [5]): Non-toxic

COC(=O)C(=C/c1cc(OC)c(OC)c(OC)c1)/C(C(N)=O)=C(/C)c1ccccc1
Activity (Bos taurus [6]): 0.2

COC(=O)C(=C/c1cc(OC)c(OC)c(OC)c1)/C(C(N)=O)=C(\C)c1ccccc1
Activity (Bos taurus [6]): 0.3

COC(=O)C(=C(/C)c1cc(OC)cc(OC)c1)/C(=C\c1ccccc1)C(=O)Nc1ccncc1.Cl
Activity (Bos taurus [1]): 1.8 | Activity (Bos taurus [2]): 1.1 | bioavailability [3]: 52% | Stability [4]: 85% | Activity (Rattus norvegicus [5]): Non-toxic | Activity (Rattus norvegicus [9]): Toxic

COC(=O)C(=C(/C)c1cc(OC)c(OC)c(OC)c1)/C(=C\c1ccccc1)C(N)=O
Activity (Bos taurus [6]): 1 | Activity (Bos taurus [1]): 1.5 | Activity (Bos taurus [2]): 0.7 | bioavailability [3]: 9% | Stability [4]: 91% | Activity (Rattus norvegicus [5]): Non-toxic

COC(=O)C(=C\c1cc(OC)c(OC)c(OC)c1)/C(=C\c1ccccc1)C(N)=O
Activity (Bos taurus [6]): 0.7

COC(=O)C(=C(/C)c1cc(OC)cc(OC)c1)/C(=C\c1ccccc1)C(=O)N1CCN(C)CC1
Activity (Bos taurus [1]): 0.3 | Activity (Bos taurus [2]): 0.3

COc1cc(OC)cc(/C(C)=C2\C(=O)N(Cc3cccnc3)C(=O)\C2=C\c2ccccc2)c1.Cl
Activity (Bos taurus [1]): 1 | Activity (Bos taurus [2]): 1.4 | remaining at 1 h [7]: 65% | solubility [8]: 38 µg/mL | Stability [4]: 47%

COC(=O)C(=C(/C)c1cc(OC)cc(OC)c1)/C(=C\c1ccccc1)C(=O)Nc1nnn[nH]1
Activity (Bos taurus [1]): 0.1

COC(=O)C(=C(/C)c1cc(OC)cc(OC)c1)/C(=C\c1cccnc1)C(N)=O
Activity (Bos taurus [1]): 0.8 | Activity (Bos taurus [2]): 1.2

COC(=O)C(/C(=C\c1ccccc1)C(N)=O)=C(\C)c1cc(OC)c(OC)c(OC)c1
Activity (Bos taurus [6]): 0.3

COC(=O)C(=C(/C)c1cc(OC)cc(OC)c1)/C(=C\c1ccccc1)C(=O)Nc1ncccn1
Activity (Bos taurus [1]): 0.1

COC(=O)C(=C(/C)c1cc(OC)cc(OC)c1)/C(=C\c1ccccc1)C(=O)NCc1cccnc1.Cl
Activity (Bos taurus [1]): 1.3 | Activity (Bos taurus [2]): 1.8 | bioavailability [3]: 21% | Stability [4]: 90% | Activity (Rattus norvegicus [5]): Non-toxic | Activity (Rattus norvegicus [9]): Toxic

COC(=O)C(=C(/C)c1cc(OC)cc(OC)c1)/C(=C\c1ccccc1)C(=O)NN1CCN(C)CC1.Cl
Activity (Bos taurus [1]): 1.5 | Activity (Bos taurus [2]): 0.9 | solubility [8]: > 4000 µg/mL | bioavailability [3]: 49% | Stability [4]: 91% | Activity (Rattus norvegicus [5]): Non-toxic | inhibition in vivo at 10 mg/kg (Rattus norvegicus [10]): 22% | ED50 (Rattus norvegicus [11]): 0.8 mg/kg/day | ED100 (Rattus norvegicus [12]): > 100 mg/kg/day | selectivity ratio [13]: > 125 | Activity (Rattus norvegicus [9]): Non-toxic

COC(=O)C(=C(/C)c1cc(OC)cc(OC)c1)/C(=C\c1ccccc1)C(=O)Nc1cccc2cccnc12
Activity (Bos taurus [1]): 0.4

CC(=O)CC(c1ccccc1)c1c(O)c2ccccc2oc1=O (configuration not stated) [WARFARIN]
ED50 (Rattus norvegicus [11]): 0.1 mg/kg/day | ED100 (Rattus norvegicus [12]): 0.2 mg/kg/day | selectivity ratio [13]: 2

COC(=O)C(=C(/C)c1cc(OC)cc(OC)c1)/C(=C\c1ccccc1)C(=O)NC1CCN(C)CC1
Activity (Bos taurus [1]): 0.8 | Activity (Bos taurus [2]): < 0.1

COC(=O)C(=C(/C)c1cc(OC)cc(OC)c1)/C(=C\c1ccccc1)C(=O)Nc1cccnc1.Cl
Activity (Bos taurus [1]): 2.2 | Activity (Bos taurus [2]): 1.1 | bioavailability [3]: 17% | Stability [4]: 88%

COC(=O)C(=C/c1cc(OC)c(OC)c(OC)c1)/C(=C/c1ccccc1)C(N)=O
Activity (Bos taurus [6]): 0.7

COc1cc(/C=C2/C(=O)NC(=O)/C2=C/c2ccccc2)cc(OC)c1OC
IC50 [14]: 0.9 µM | IC50 [15]: 4.3 µM | bioavailability [3]: 3% | Stability [4]: 12% | Activity (Rattus norvegicus [5]): Toxic

COC(=O)C(=C(/C)c1cc(OC)cc(OC)c1)/C(=C\c1ccccc1)C(=O)Nn1cnnc1
Activity (Bos taurus [1]): 0.6
